Results on 27 compounds are retold here after ChEMBL document CHEMBL4428023, “1,4-Dihydropyridines Active on the SIRT1/AMPK Pathway Ameliorate Skin Repair and Mitochondrial Function and Exhibit Inhibition of Proliferation in Cancer Cells” (J Med Chem, 2016).

The test system of assay [1] is HaCaT. Description: Activation of AMPK/SIRT1 in human HaCaT cells assessed as nitric oxide production at 1 uM incubated for 1 hr by DAF-2D staining-based fluorescence assay. The class given is cell-based. A digest of the protocol:
(§1)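 HaCaT keratinocytes grown in DMEM with 10% FBS and antibiotics. Cells treated 1 h (single-point 1 µM; dose-response at 5, 25, 50 µM). 5 µM DAF-2D added to complete medium. Cells then washed in PBS, trypsinized and analysed by flow cytometry for DAF fluorescence (ex 485/em 538 nm). Read-out is % DAF-positive cells relative to DMSO control.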

The target in assay [2] is T1, NAD-dependent protein deacetylase sirtuin-1 (Homo sapiens) (UniProt Q96EB6).
T1 sequence (whole entry): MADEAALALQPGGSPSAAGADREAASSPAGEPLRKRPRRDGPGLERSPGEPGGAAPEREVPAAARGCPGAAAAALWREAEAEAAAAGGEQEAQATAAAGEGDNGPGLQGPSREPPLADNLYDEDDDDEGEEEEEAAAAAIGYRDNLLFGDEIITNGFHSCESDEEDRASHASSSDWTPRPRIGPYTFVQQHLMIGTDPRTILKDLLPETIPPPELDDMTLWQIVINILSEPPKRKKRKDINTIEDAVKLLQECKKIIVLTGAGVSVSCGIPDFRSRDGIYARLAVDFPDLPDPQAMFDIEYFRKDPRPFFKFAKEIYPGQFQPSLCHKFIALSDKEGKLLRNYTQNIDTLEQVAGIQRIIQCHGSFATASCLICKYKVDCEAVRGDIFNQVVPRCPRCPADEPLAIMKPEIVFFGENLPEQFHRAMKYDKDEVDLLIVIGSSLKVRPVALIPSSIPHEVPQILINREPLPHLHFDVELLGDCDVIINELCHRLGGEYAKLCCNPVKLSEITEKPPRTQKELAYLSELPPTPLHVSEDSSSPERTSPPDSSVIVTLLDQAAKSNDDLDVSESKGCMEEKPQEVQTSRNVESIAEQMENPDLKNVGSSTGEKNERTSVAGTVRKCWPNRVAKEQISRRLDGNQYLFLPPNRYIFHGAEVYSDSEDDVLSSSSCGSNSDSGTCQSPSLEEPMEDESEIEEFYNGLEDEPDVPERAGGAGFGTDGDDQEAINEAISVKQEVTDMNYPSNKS
Description: Activation of full-length GST-tagged recombinant human SIRT1 assessed as enzyme activity obtained with subtraction of intrinsic fluorescence using p53-based untagged peptide as substrate at 50 uM after 30 mins by SIRTainty assay.

In assay [3] the target is T1, NAD-dependent protein deacetylase sirtuin-1 (Homo sapiens). Description: Activation of full-length GST-tagged recombinant human SIRT1 assessed as enzyme activity obtained without subtraction of intrinsic fluorescence using p53-based untagged peptide as substrate at 50 uM after 30 mins by SIRTainty assay.
Assay [4] has the same target. Description: Activation of SIRT1 in […] at 1 uM by fluorimetric assay. It is filed as cell-free. The note with it: HaCaT, TDE = time-dependent effect.
Assay [5] shares this target. Description: Activation of SIRT1 in human HaCaT cells assessed as H4K16 deacetylation at 1 uM after 1 hr by Western blotting method. The class given is cell-based. A digest of the protocol: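 HaCaT cells treated 1 h at 1 µM, DMSO as solvent control. Cells lysed in Laemmli buffer and immunoblotted for acetyl-H4K16 (1:1000), with total histone H4 as loading control. Bands quantified by densitometry. At least three independent experiments.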
Background: In western blotting, separated proteins are transferred to a membrane and probed.

The target in assay [6] is 3',5'-cyclic-AMP phosphodiesterase 4D (Homo sapiens) (UniProt Q08499). Put plainly: Inhibition of recombinant human PDE4D assessed as phosphate release using cAMP as substrate at 50 uM after 60 mins by malachite green assay. A digest of the protocol:
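Recombinant human PDE4D (20 mU) in 10 mM Tris-HCl pH 7.4 with cAMP substrate. Compounds at 50 µM in DMSO; rolipram 10 µM as positive control. Incubated 60 min at 37 °C, then phosphate release measured by malachite green absorbance at 620 nm. Mean of three determinations.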

For assay [7], the system named is HaCaT. Put plainly: Activation of AMPK/SIRT1 in human HaCaT cells assessed as nitric oxide production incubated for 1 hr by DAF-2D staining-based fluorescence assay. The class given is cell-based. A digest of the protocol: as §1
The test system of assay [8] is HaCaT. Put plainly: Activation of AMPK/SIRT1 in human HaCaT cells assessed as nitric oxide production at 10 uM incubated for 1 hr in presence of compound C by DAF-2D staining-based fluorescence assay. It is filed as cell-based. Summed up:
(§2)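 HaCaT cells in DMEM with 10% FBS. DHP (10 µM) given for 1 h alone or together with 10 µM AMPK inhibitor compound C or 10 µM SIRT1 inhibitor EX-527. Intracellular NO read by flow cytometry after loading with 5 µM DAF-2D in medium (ex 485/em 538 nm). Expressed as % DAF-positive cells versus DMSO.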

Assay [9] concerns HaCaT. Description: Activation of AMPK/SIRT1 in human HaCaT cells assessed as nitric oxide production at 10 uM incubated for 1 hr in presence of EX-527 by DAF-2D staining-based fluorescence assay. It is filed as cell-based. Summed up: as §2
Assay [10] relates to Mus musculus. Description: Wound healing activity in CD1 mouse assessed as decrease in epithelial gap at 1 uM administered topically on wound everyday for 14 days by biopsy punch assay. The class given is functional, organism-based. Summed up:
(§3)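 Male CD1 mice, 8 weeks old, anaesthetized i.p. with medetomidine 1 mg/kg plus ketamine 75 mg/kg, then biopsy-punch wounded. Compound (1 µM) in 20 µL saline applied directly to the wound daily for 14 days; solvent-treated group as control. Epithelial gap and % wound closure followed over time.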

The test system of assay [11] is Mus musculus. Put plainly: Wound healing activity in CD1 mouse assessed as increased wound closure at 1 uM administered topically on wound everyday for 14 days by biopsy punch assay. The class given is functional, organism-based. Summed up: as §3
The test system of assay [12] is C2C12. Put plainly: Activation of AMPK/SIRT1 in mouse C2C12 cells assessed as increase in mitochondrial density at 30 uM after 16 hrs by Mitotracker Green staining-based confocal microscopy. The class given is cell-based. Summed up:
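Murine C2C12 myoblasts plated on coverslips and grown overnight at 37 °C, 5% CO2. Then switched to serum-free HBSS, pH 7.4, and treated 16 h at 30 µM, alone or with 5 µM compound C or EX-527. Mitotracker Green (200 nM final) added for the last 30 min. Cells fixed in 4% paraformaldehyde, permeabilized and imaged by confocal microscopy, with settings fixed on untreated cells. Plate fluorescence also quantified.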

In assay [13] the test system is C2C12. Put plainly: Activation of AMPK/SIRT1 in mouse C2C12 cells assessed as increase in mitochondrial density at 30 uM after 16 hrs by Mitotracker Green staining-based confocal microscopy in presence of compound C. The class given is cell-based. Summed up:
(§4)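 C2C12 myoblasts plated overnight, then in serum-free HBSS pH 7.4 and treated 16 h at 30 µM, alone or with 5 µM inhibitor (EX-527 or compound C). Mitotracker Green at 200 nM final was added for the last 30 min. Cells were fixed in 4% paraformaldehyde, permeabilized with Triton X-100 and imaged by confocal microscopy with fixed settings. Alternatively, mitochondrial fluorescence was quantified in plates.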

Assay [14] concerns C2C12. Put plainly: Activation of AMPK/SIRT1 in mouse C2C12 cells assessed as increase in mitochondrial density at 30 uM after 16 hrs by Mitotracker Green staining-based confocal microscopy in presence of EX-527. The class given is cell-based. A digest of the protocol: as §4
The species entered for assay [15] is Cavia porcellus. Description: Antagonist activity at calcium channel in guinea pig smooth muscle assessed as inhibition of calcium-induced contraction in K+-depolarized aortic strips at 50 uM. A digest of the protocol:
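Guinea-pig isolated aortic strips depolarized with 80 mM K+; read-out is percent inhibition of calcium-induced contraction.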

The species named for assay [16] is Cavia porcellus. Put plainly: Potency index, ratio of potency for test compound to potency for nifedipine for inhibition of calcium channel in guinea pig ileum longitudinal smooth muscle assessed as inhibition of calcium-induced contraction. It is filed as tissue-based.

For orientation: inhibition means the drop in the measured response relative to a control, in per cent.

Activity calls are given as the source filed them. No cut-off for these calls is given here.

3',5'-cyclic-AMP phosphodiesterase 4D (Homo sapiens), sequence (Q08499 whole entry): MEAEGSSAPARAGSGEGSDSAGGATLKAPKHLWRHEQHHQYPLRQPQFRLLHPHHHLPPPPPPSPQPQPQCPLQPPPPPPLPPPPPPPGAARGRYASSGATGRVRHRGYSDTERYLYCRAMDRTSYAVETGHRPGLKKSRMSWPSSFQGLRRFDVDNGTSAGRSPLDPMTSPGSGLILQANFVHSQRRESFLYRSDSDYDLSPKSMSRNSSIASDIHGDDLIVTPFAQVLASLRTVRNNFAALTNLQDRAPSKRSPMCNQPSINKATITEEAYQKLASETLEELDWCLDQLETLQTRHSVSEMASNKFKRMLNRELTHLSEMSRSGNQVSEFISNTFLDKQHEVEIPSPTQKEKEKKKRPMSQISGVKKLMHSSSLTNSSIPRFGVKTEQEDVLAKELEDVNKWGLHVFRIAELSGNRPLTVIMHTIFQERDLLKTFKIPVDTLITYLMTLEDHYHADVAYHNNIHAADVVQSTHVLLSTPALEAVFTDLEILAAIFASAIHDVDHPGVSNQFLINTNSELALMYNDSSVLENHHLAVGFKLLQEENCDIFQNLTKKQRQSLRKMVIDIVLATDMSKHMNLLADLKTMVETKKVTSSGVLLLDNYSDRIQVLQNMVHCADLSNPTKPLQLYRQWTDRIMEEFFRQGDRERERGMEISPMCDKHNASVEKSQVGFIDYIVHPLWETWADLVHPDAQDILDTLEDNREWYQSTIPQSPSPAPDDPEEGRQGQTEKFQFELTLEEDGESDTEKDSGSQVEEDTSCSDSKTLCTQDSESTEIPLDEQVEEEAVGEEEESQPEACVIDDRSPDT

`CCOC(=O)C1=CN(Cc2ccccc2)C=C(C(=O)OCC)C1c1cnc2ccccc2c1`: in the assay on HaCaT [1], the result was Active. The Activity in assay [2] was 283%; in assay [3], 324%.
Turning to `Oc1ccc(/C=C/c2cc(O)cc(O)c2)cc1`, the Activity entry in [4] is “Tde”. For the same compound, the outcome in [5] was Active.
In the case of `CCOC(=O)C1=CN(C(=O)c2ccc3ccccc3c2)C=C(C(=O)OCC)C1c1ccccc1`, in assay [6], the inhibition entry is “inactive”. Moreover, the Activity in assay [2] amounted to 207%; in assay [3] it was 235%.
Take `CCOC(=O)C1=CN(Cc2ccccc2)C=C(C(=O)OCC)C1c1ccsc1`: the inhibition result in [6] was “inactive”. In addition, the result (in the assay with HaCaT [1]; in assay [5]; with Mus musculus [10]; in the assay with Mus musculus [11]; in the assay on C2C12 [12]) was Active. Further, the Activity result in the assay with HaCaT [7] is “Dose-dependent effect”; in [4], “Tde”; in assay [2] it was 126%; in assay [3], 404%. Further, the outcome in the assay on HaCaT [8], in the assay on HaCaT [9], in the assay on C2C12 [13] and with C2C12 [14] was inactive. In the assay filed under Cavia porcellus [15], the inhibition amounted to 13%. In addition, the Ratio in the assay filed under Cavia porcellus [16] was determined as 266.
In the case of `CCOC(=O)C1=CN(Cc2ccccc2)C=C(C(=O)OCC)C1c1nccs1`, in the assay on HaCaT [1], the outcome was Active. Besides, the Activity is 282% in [2] and 300% in assay [3].
Consider `O=C(O)C1=CN(Cc2ccccc2)C=C(C(=O)O)C1c1ccco1`, for which, in the assay with C2C12 [12], the outcome was inactive. The Activity in [2] and in [3] was 41% in each case.
Consider `NC(=O)C1=CN(Cc2ccccc2)C=C(C(N)=O)C1c1ccco1`, for which the Activity was determined as 62% in [2] and 77% in assay [3].
`CCOC(=O)C1=CN(Cc2ccccc2)C=C(C(=O)OCC)C1c1ccco1`: the inhibition entry in assay [6] was “inactive”. Besides, the outcome (with HaCaT [1]; in [5]; in the assay with Mus musculus [10]; in the assay with Mus musculus [11]) was Active. Further, the Activity result was “Dose-dependent effect” with HaCaT [7], “Tde” in [4], 64% in [2] and 294% in assay [3].
`CCOC(=O)C1=CN(Cc2ccccc2)C=C(C(=O)OCC)C1c1cc2ccccc2s1`: the Activity stood at 39% in assay [2] and 139% in assay [3].
Take `N#CC1=CN(Cc2ccccc2)C=C(C#N)C1c1ccccc1`: the Activity in assay [2] was 152%; in assay [3], 193%.
For the compound `CCOC(=O)C1=CN(Cc2ccccc2)C=C(C(N)=O)C1c1ccccc1` (stereo not drawn), the values for the Activity in assay [2] and in assay [3] were 108% and 198%, respectively.
On to `CCOC(=O)C1=CN(C(=O)c2ccccc2)C=C(C(=O)OCC)C1c1cccc(OC)c1`, for which the figures for the Activity in assay [2] and in assay [3] were 117% and 156%, respectively.
For `O=C(O)C1=CN(Cc2ccccc2)C=C(C(=O)O)C1c1ccc(-c2ccccc2)cc1`, the inhibition entry in [6] is “inactive”. Moreover, the Activity in assay [2] and in assay [3] was 285% each time.
With `O=C(O)C1=CN(Cc2ccccc2)C=C(C(=O)O)C1c1cccs1`, the Activity in assay [2] and in [3] was 21% throughout.
For `CCOC(=O)C1=CN(C(=O)c2ccccc2)C=C(C(=O)OCC)C1c1ccc(OC)cc1`, the Activity in [2] stood at 131%; in assay [3], 173%.
`NC(=O)C1=CN(Cc2ccccc2)C=C(C(N)=O)C1c1cc2ccccc2s1`: the Activity in [2] was found to be 37%; in assay [3], 127%.
Take `CCOC(=O)C1=CN(C(=O)c2ccccc2)C=C(C(=O)OCC)C1c1ccccc1Cl`: the Activity in [2] stood at 143%; in assay [3] it was 184%.
For `CCOC(=O)C1=CN(C(=O)c2cnc3ccccc3n2)C=C(C(=O)OCC)C1c1ccccc1`, the Activity was 165% in [2] and 206% in [3].
In the case of `CC1=C(C(=O)O)C(c2ccccc2)C(C(=O)O)=C(C)N1Cc1ccccc1`, the Activity in assay [2] was 102%; in [3], 103%.
For the compound `CCOC(=O)C1=CN(Cc2ccccc2)C=C(C(=O)OCC)C1c1ccccc1`, the inhibition result in assay [6] is “inactive”. The outcome (in the assay on HaCaT [1]; in assay [5]) was Active. Besides, the Activity was 164% in assay [2] and 217% in [3].
Consider `O=C(O)C1=CN(Cc2ccccc2)C=C(C(=O)O)C1c1nccs1`, for which the results for the Activity in assay [2] and in assay [3] were 132% and 174%, respectively.
The matching figures for `CCOC(=O)C1=CN(Cc2ccccc2)C=C(C(=O)O)C1c1ccccc1` (stereo not drawn): 105% and 196%.
Consider `CCOC(=O)C1=CN(C(=O)c2ccccc2)C=C(C(=O)OCC)C1c1ccccc1C`, for which the results for the Activity in assay [2] and in assay [3] were 140% and 183%, respectively.
Take `CCOC(=O)C1=C(C)N(Cc2ccccc2)C(C)=C(C(=O)OCC)C1c1ccccc1`: the Activity in [2] and in assay [3] was 114% throughout.
Turning to `CCOC(=O)C1=CN(Cc2ccccc2)C=C(C(=O)OCC)C1c1ccc(-c2ccccc2)cc1`, the Activity in assay [2] and in assay [3] was 61% in each case.
`CCOC(=O)C1=CN(C(=O)c2ccccc2)C=C(C(=O)OCC)C1c1ccc(C)cc1`: the Activity is 103% in assay [2] and 144% in assay [3].
Take `CCOC(=O)C1=CN(Cc2ccccc2)C=C(C(=O)OCC)C1c1ccc2ccccc2c1`: the Activity in assay [2] came out at 100%; in [3], 282%.
